Test results published in ChEMBL document CHEMBL3414445, “Blood-brain barrier permeable anticholinesterase aurones: synthesis, structure-activity relationship, and drug-like properties” (Eur J Med Chem, 2015).
pIC50: −log10 of the molar value.

Columns and labels:
[1] = Selectivity index, ratio of IC50 for equine serum butyrylcholine esterase to IC50 for electric eel AChE
[2] = target: Cholinesterase (Equus caballus, UniProt P81908); experiment: Inhibition of equine serum butyrylcholine esterase incubated for 15 mins using S-butyrylthiocholine chloride substrate by colorimetric Ellman's method
Sequence of Cholinesterase (P81908 whole entry): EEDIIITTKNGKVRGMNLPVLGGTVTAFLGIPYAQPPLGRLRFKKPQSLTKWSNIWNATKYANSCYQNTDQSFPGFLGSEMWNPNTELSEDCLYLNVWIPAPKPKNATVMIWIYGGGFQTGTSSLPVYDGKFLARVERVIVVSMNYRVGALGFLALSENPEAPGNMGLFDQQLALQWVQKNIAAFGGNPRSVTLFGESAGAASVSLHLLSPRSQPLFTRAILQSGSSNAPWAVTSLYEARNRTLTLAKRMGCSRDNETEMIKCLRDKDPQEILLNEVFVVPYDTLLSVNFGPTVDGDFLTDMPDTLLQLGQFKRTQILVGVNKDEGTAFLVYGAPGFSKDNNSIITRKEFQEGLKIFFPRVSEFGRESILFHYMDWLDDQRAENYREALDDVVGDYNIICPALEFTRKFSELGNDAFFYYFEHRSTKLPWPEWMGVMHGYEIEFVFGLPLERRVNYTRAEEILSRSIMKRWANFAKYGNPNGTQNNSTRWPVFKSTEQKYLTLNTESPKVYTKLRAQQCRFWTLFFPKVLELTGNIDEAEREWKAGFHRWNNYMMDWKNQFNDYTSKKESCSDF

[3] = target: Acetylcholinesterase (Electrophorus electricus, UniProt O42275); experiment: Inhibition of electric eel AChE incubated for 15 mins using […] substrate by colorimetric Ellman's method
Sequence of Acetylcholinesterase (O42275 whole entry): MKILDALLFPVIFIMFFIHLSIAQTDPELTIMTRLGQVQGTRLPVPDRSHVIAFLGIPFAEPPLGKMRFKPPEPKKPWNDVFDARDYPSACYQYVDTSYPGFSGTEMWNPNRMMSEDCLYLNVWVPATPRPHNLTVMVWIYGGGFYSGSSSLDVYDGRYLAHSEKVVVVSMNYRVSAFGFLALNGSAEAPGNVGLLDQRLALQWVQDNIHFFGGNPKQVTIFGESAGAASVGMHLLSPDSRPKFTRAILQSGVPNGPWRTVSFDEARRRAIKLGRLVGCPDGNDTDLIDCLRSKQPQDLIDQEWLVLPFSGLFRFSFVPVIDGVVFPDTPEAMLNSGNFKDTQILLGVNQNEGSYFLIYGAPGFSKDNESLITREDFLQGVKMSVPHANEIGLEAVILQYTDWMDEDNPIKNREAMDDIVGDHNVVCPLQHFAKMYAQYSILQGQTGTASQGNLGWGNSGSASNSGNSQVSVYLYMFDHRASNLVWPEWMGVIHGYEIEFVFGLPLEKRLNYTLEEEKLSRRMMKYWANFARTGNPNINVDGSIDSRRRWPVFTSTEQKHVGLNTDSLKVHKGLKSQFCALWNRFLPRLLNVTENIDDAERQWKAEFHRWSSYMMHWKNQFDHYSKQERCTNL

[4] = system: Liver microsome; experiment: Drug metabolism in Sprague-Dawley rat liver microsomes assessed as formation of monohydroxylated metabolite at 2 uM at pH 7.4 pre-incubated in presence of NADPH regenerating system measured after 10 to 30 mins by LC-MS method; format: ADME; conditions: pH 7.4, 2 µM
Procedure, shortened: (§1)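 Compound added (2 µM final, from DMSO stock), 37 °C; time-0 aliquot and reaction quenched with ice-cold acetonitrile (acetaminophen internal standard) at 10 min, or 30 min for some compounds. Single time-point design; LC-MS (Q-Tof) analysis.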

[5] = Stability in Sprague-Dawley rat liver microsomes assessed as parent compound remaining at 2 uM measured 30 mins after microsomal reactions termination at pH 7.4 pre-incubated in presence of NADPH regenerating system by LC-MS method; format: ADME; conditions: read-out: Stability
[6] = system: Liver microsome; experiment: Drug metabolism in Sprague-Dawley rat liver microsomes assessed as formation of desmethylated metabolite at 2 uM at pH 7.4 pre-incubated in presence of NADPH regenerating system measured after 10 to 30 mins by LC-MS method; format: ADME; conditions: pH 7.4, 2 µM; procedure, shortened: as §1
[7] = Half life in Sprague-Dawley rat liver microsomes at 2 uM at pH 7.4 pre-incubated in presence of NADPH regenerating system measured 30 mins after microsomal reactions termination by LC-MS method; format: ADME
[8] = in vitro; conditions: PAMPA, pH 7.4
[9] = Stability in Sprague-Dawley rat liver microsomes assessed as parent compound remaining at 2 uM measured 10 mins after microsomal reactions termination at pH 7.4 pre-incubated in presence of NADPH regenerating system by LC-MS method; format: ADME; conditions: read-out: Stability; procedure, shortened: as §1
[10] = Half life in Sprague-Dawley rat liver microsomes at 2 uM at pH 7.4 pre-incubated in presence of NADPH regenerating system measured 10 mins after microsomal reactions termination by LC-MS method; format: ADME; procedure, shortened: as §1
[11] = Retention time of the compound by HPLC-UV method; format: physicochemical

Compound	Ratio IC50 [1]	pIC50 [2]	pIC50 [3]	also measured
O=C1/C(=C/c2ccc(OCCN3CCCC3)c(Cl)c2)Oc2cc(O)ccc21	34.3	5.00	6.54	
COc1ccc(/C=C2\Oc3cc(OCCN(C)C)ccc3C2=O)cc1	2.1	4.60	4.92	
COc1cc(/C=C2\Oc3cc(OCCN4CCCCC4)ccc3C2=O)cc(OC)c1OC	14.6	5.21	6.37	Drug metabolism [4]: metabolite_detected; Retention_time: 3.7 min; remaining at 0.5 h, 2 µM [5]: 61.9%; Drug metabolism [6]: metabolite_detected; half-life at 2 µM [7]: 43.8 min; Papp [8]: 21.3 ×10⁻⁶ cm/s
CCN(CC)C(=O)Oc1ccc2c(c1)O/C(=C\c1ccc(OCCCN(C)C)cc1)C2=O	1.85	5.21	5.48	
COc1ccc2c(c1)O/C(=C\c1ccc(OCCN3CCCCC3)cc1Cl)C2=O	22.2	4.94	6.29	
CCN(CC)C(=O)Oc1ccc2c(c1)O/C(=C\c1ccc(OCCN(C)C)cc1)C2=O	1.78	5.01	5.26	
COc1ccc2c(c1)O/C(=C\c1ccc(O)cc1)C2=O		< 4.00	< 4.00	
COc1ccc(/C=C2\Oc3cc(O)ccc3C2=O)cc1		< 4.00	< 4.00	
O=C1/C(=C/c2ccncc2)Oc2cc(O)ccc21		< 4.00	< 4.00	
CCN(CC)C(=O)Oc1ccc(/C=C2\Oc3cc(OC)ccc3C2=O)cc1		< 4.00	4.96	
COc1ccc2c(c1)O/C(=C\c1ccc(OCCN(C)C)c(Cl)c1)C2=O	8.35	4.95	5.88	
CCN(CC)c1ccc(/C=C2\Oc3cc(OC)ccc3C2=O)cc1		< 4.00	< 4.00	
COc1ccc2c(c1)O/C(=C\c1ccc(OCCCN(C)C)cc1)C2=O	12.5	4.52	5.61	
COc1ccc2c(c1)O/C(=C\c1ccc(OCCN3CCCCC3)cc1)C2=O	25.5	5.05	6.46	remaining at 10 min, 2 µM [9]: 52.1%; half-life at 2 µM [10]: 10.9 min; Retention_time: 4.5 min; Papp [8]: 20 ×10⁻⁶ cm/s
CN(C)CCOc1ccc(/C=C2\Oc3cc(O)ccc3C2=O)cc1		< 4.00	5.26	
COc1ccc(/C=C2\Oc3cc(OC)ccc3C2=O)cc1		< 4.00	< 4.00	remaining at 10 min, 2 µM [9]: 41.4%; half-life at 2 µM [10]: 7.9 min; Retention_time: 3.9 min; Papp [8]: 9.8 ×10⁻⁶ cm/s
COc1ccc(/C=C2\Oc3cc(OCCN4CCCCC4)ccc3C2=O)cc1	8.13	5.16	6.07	remaining at 10 min, 2 µM [9]: 53.6%; half-life at 2 µM [10]: 11.2 min; Retention_time: 4.5 min; Papp [8]: 20 ×10⁻⁶ cm/s
COc1ccc2c(c1)O/C(=C\c1ccc(OCCN(C)C)cc1Cl)C2=O	1.93	4.62	4.91	
CCN(CC)C(=O)Oc1ccc2c(c1)O/C(=C\c1ccc(OC)cc1)C2=O		4.90	< 4.00	
COc1ccc2c(c1)O/C(=C\c1ccc(OCCN(C)C)cc1)C2=O	13.1	4.59	5.71	
O=C1/C(=C/c2ccc(OCCN3CCCC3)cc2Cl)Oc2cc(O)ccc21	9.89	5.06	6.06	
CCN(CC)C(=O)Oc1ccc2c(c1)O/C(=C\c1ccc(N(C)C)cc1)C2=O		< 4.00	< 4.00	
CCN(CC)C(=O)Oc1ccc2c(c1)O/C(=C\c1ccc(OCCN3CCCC3)cc1)C2=O	9.5	5.13	6.11	

Compound	Ratio IC50 [1]	pIC50 [2]	pIC50 [3]	also measured
COc1cc2c(cc1OC)C(=O)C(CC1CCN(Cc3ccccc3)CC1)C2 (stereo not given) [DONEPEZIL]				remaining at 0.5 h, 2 µM [5]: 76.2%; half-life at 2 µM [7]: 76.5 min
Cn1c(=O)c2c(ncn2C)n(C)c1=O [CAFFEINE]				Retention_time [11]: 3.2 min
CCN(CC)c1ccc(/C=C2\Oc3cc(O)ccc3C2=O)cc1		< 4.00	< 4.00	
O=C1/C(=C/c2ccc(OCCN3CCCCC3)cc2)Oc2cc(O)ccc21		< 4.00	5.65	Retention_time: 3.6 min; Papp [8]: 10 ×10⁻⁶ cm/s
COc1ccc2c(c1)O/C(=C\c1ccc(OCCN3CCCCC3)c(Cl)c1)C2=O	49.4	5.10	6.80	remaining at 10 min, 2 µM [9]: 59.5%; half-life at 2 µM [10]: 13.4 min; Retention_time: 3.4 min; Papp [8]: 12.2 ×10⁻⁶ cm/s
COc1cc(/C=C2\Oc3cc(OCCN(C)C)ccc3C2=O)cc(OC)c1OC	4.26	4.18	4.81	
C[C@]12CC[C@H]3[C@@H](CCC4=CC(=O)CC[C@@]43C)[C@@H]1CC[C@@H]2O [TESTOSTERONE]				remaining at 10 min, 2 µM [9]: < 0.001%; half-life at 2 µM [10]: 0.48 min
COc1ccc2c(c1)O/C(=C\c1ccncc1)C2=O		< 4.00	< 4.00	
COc1ccc(/C=C2\Oc3cc(OCCN4CCCC4)ccc3C2=O)cc1	6.1	5.14	5.93	
COc1ccc2c(c1)O/C(=C\c1ccc(OCCCN(C)C)cc1Cl)C2=O	2.26	4.47	4.82	
CN(C)c1ccc(/C=C2\Oc3cc(O)ccc3C2=O)cc1		< 4.00	< 4.00	
COc1cc(/C=C2\Oc3cc(OCCCN(C)C)ccc3C2=O)cc(OC)c1OC		< 4.00	5.01	
O=C1/C(=C/c2ccc(OCCN3CCCC3)cc2)Oc2cc(O)ccc21		< 4.00	5.49	
CCN(CC)C(=O)Oc1ccc2c(c1)O/C(=C\c1ccc(N(CC)CC)cc1)C2=O		< 4.00	< 4.00	
COc1ccc2c(c1)O/C(=C\c1ccc(OCCN3CCCC3)cc1)C2=O	18.7	4.99	6.26	remaining at 10 min, 2 µM [9]: 25.3%; half-life at 2 µM [10]: 5.1 min; Drug metabolism [4]: metabolite_detected; Retention_time: 3.6 min; Papp [8]: 24.7 ×10⁻⁶ cm/s
COc1ccc2c(c1)O/C(=C\c1ccc(N(C)C)cc1)C2=O	0.63	4.50	4.30	
CN(C)CCCOc1ccc(/C=C2\Oc3cc(O)ccc3C2=O)cc1		< 4.00	5.10	
Cn1c(=O)c2[nH]cnc2n(C)c1=O.O [THEOPHYLLINE]				Retention_time [11]: 3.4 min
COc1cc(/C=C2\Oc3cc(OCCN4CCCC4)ccc3C2=O)cc(OC)c1OC	18.2	4.93	6.19	
CCN(CC)C(=O)Oc1ccc2c(c1)O/C(=C\c1ccc(OCCN3CCCCC3)cc1)C2=O	11	5.14	6.19	remaining at 10 min, 2 µM [9]: 44.3%; half-life at 2 µM [10]: 8.5 min; Retention_time: 4.2 min; Papp [8]: 16.1 ×10⁻⁶ cm/s
COc1ccc(/C=C2\Oc3cc(OCCCN(C)C)ccc3C2=O)cc1	1.99	4.51	4.80	
COc1ccc2c(c1)O/C(=C\c1ccc(OCCCN(C)C)c(Cl)c1)C2=O	13.4	4.67	5.79	
